# Measurements taken from ChEMBL document CHEMBL3734675, “Synthesis, antimycobacterial and antibacterial activity of fluoroquinolone derivatives containing an 3-alkoxyimino-4-(cyclopropylanimo)methylpyrrolidine moiety” (2015).
# Assays:
# Assay type in all cases: functional
# Streptococcus pneumoniae = experiment: Antibacterial activity against methicillin-resistant Streptococcus pneumoniae ATCC 19615 after 18 to 24 hrs by two-fold serial dilution method
# Outline: (§1)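 Agar media, standard twofold serial dilution. MIC is the lowest concentration giving complete inhibition of bacterial growth after incubation at 35 °C for 18–24 h. Ciprofloxacin and levofloxacin were run as comparators.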
# Klebsiella pneumoniae [1] = experiment: Antibacterial activity against Klebsiella pneumoniae 14-4 after 18 to 24 hrs by two-fold serial dilution method
# Outline: (§2)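 Twofold serial dilution in agar media against Gram-positive and Gram-negative strains. Plates incubated at 35 °C for 18–24 h. MIC read as the lowest compound concentration giving complete inhibition of bacterial growth.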
# Escherichia coli [2] = experiment: Antibacterial activity against Escherichia coli ATCC 25922 after 18 to 24 hrs by two-fold serial dilution method; outline: as §2
# Escherichia coli [3] = experiment: Antibacterial activity against extended-spectrum beta-lactamase producing Escherichia coli 14-1 after 18 to 24 hrs by two-fold serial dilution method; outline: as §2
# Staphylococcus aureus [4] = experiment: Antibacterial activity against methicillin-sensitive Staphylococcus aureus 14-4 after 18 to 24 hrs by two-fold serial dilution method; outline: as §2
# Pseudomonas aeruginosa [5] = experiment: Antibacterial activity against Pseudomonas aeruginosa 14-16 after 18 to 24 hrs by two-fold serial dilution method; outline: as §2
# Enterococcus faecium [6] = experiment: Antibacterial activity against Enterococcus faecium 14-5 after 18 to 24 hrs by two-fold serial dilution method; outline: as §2
# Enterococcus faecalis [7] = experiment: Antibacterial activity against Enterococcus faecalis 14-1 after 18 to 24 hrs by two-fold serial dilution method; outline: as §2
# Pseudomonas aeruginosa [8] = experiment: Antibacterial activity against Pseudomonas aeruginosa 14-9 after 18 to 24 hrs by two-fold serial dilution method; outline: as §2
# Pseudomonas aeruginosa [9] = experiment: Antibacterial activity against Pseudomonas aeruginosa ATCC 27853 after 18 to 24 hrs by two-fold serial dilution method; outline: as §2
# Staphylococcus aureus [10] = experiment: Antibacterial activity against methicillin-resistant Staphylococcus aureus 14-4 after 18 to 24 hrs by two-fold serial dilution method; outline: as §1
# Klebsiella pneumoniae [11] = experiment: Antibacterial activity against Klebsiella pneumoniae 14-2 after 18 to 24 hrs by two-fold serial dilution method; outline: as §2
# [12] = system: Staphylococcus epidermidis; experiment: Antibacterial activity against methicillin-resistant Staphylococcus epidermidis 14-21 after 18 to 24 hrs by two-fold serial dilution method; outline: as §1
# Klebsiella pneumoniae [13] = experiment: Antibacterial activity against Klebsiella pneumoniae 14-1 after 18 to 24 hrs by two-fold serial dilution method; outline: as §2
# Enterococcus faecium [14] = experiment: Antibacterial activity against Enterococcus faecium 14-2 after 18 to 24 hrs by two-fold serial dilution method; outline: as §2
# Escherichia coli [15] = experiment: Antibacterial activity against extended-spectrum beta-lactamase producing Escherichia coli 14-2 after 18 to 24 hrs by two-fold serial dilution method; outline: as §2
# [16] = system: Staphylococcus epidermidis; experiment: Antibacterial activity against methicillin-resistant Staphylococcus epidermidis 14-37 after 18 to 24 hrs by two-fold serial dilution method; outline: as §1
# Enterococcus faecium [17] = experiment: Antibacterial activity against Enterococcus faecium 14-6 after 18 to 24 hrs by two-fold serial dilution method; outline: as §2
# Enterococcus faecalis [18] = experiment: Antibacterial activity against Enterococcus faecalis 14-2 after 18 to 24 hrs by two-fold serial dilution method; outline: as §2
# Escherichia coli [19] = experiment: Antibacterial activity against Escherichia coli 14-1 after 18 to 24 hrs by two-fold serial dilution method; outline: as §2
# [20] = system: Staphylococcus epidermidis; experiment: Antibacterial activity against methicillin-sensitive Staphylococcus epidermidis 14-2 after 18 to 24 hrs by two-fold serial dilution method; outline: as §2
# [21] = system: Staphylococcus epidermidis; experiment: Antibacterial activity against methicillin-resistant Staphylococcus epidermidis 14-39 after 18 to 24 hrs by two-fold serial dilution method; outline: as §1
# [22] = system: Mycobacterium tuberculosis; experiment: Antimycobacterial activity against Mycobacterium tuberculosis H37Rv ATCC 27294 incubated for 7 days by microplate Alamar Blue assay; details: H37Rv ATCC 27294, 168 h
# Outline: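 Fluorescence read-out. MIC is the lowest concentration that reduces fluorescence by at least 90% relative to the mean of replicate bacterium-only controls. Isoniazid and rifampicin were included as reference drugs.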
# Pseudomonas aeruginosa [23] = experiment: Antibacterial activity against Pseudomonas aeruginosa 14-15 after 18 to 24 hrs by two-fold serial dilution method; outline: as §2
# Klebsiella pneumoniae [24] = experiment: Antibacterial activity against extended-spectrum beta-lactamase producing Klebsiella pneumoniae 14-18 after 18 to 24 hrs by two-fold serial dilution method; outline: as §2
# [25] = system: Staphylococcus epidermidis; experiment: Antibacterial activity against methicillin-resistant Staphylococcus epidermidis 14-22 after 18 to 24 hrs by two-fold serial dilution method; outline: as §1
# Staphylococcus aureus [26] = experiment: Antibacterial activity against methicillin-sensitive Staphylococcus aureus 14-3 after 18 to 24 hrs by two-fold serial dilution method; outline: as §2
# Staphylococcus aureus [27] = experiment: Antibacterial activity against methicillin-resistant Staphylococcus aureus 14-5 after 18 to 24 hrs by two-fold serial dilution method; outline: as §1
# Klebsiella pneumoniae [28] = experiment: Antibacterial activity against extended-spectrum beta-lactamase producing Klebsiella pneumoniae 14-19 after 18 to 24 hrs by two-fold serial dilution method; outline: as §2
# Klebsiella pneumoniae [29] = experiment: Antibacterial activity against Klebsiella pneumoniae 14-3 after 18 to 24 hrs by two-fold serial dilution method; outline: as §2
# Klebsiella pneumoniae [30] = experiment: Antibacterial activity against extended-spectrum beta-lactamase producing Klebsiella pneumoniae 14-17 after 18 to 24 hrs by two-fold serial dilution method; outline: as §2
# Escherichia coli [31] = experiment: Antibacterial activity against Escherichia coli 14-2 after 18 to 24 hrs by two-fold serial dilution method; outline: as §2
# Pseudomonas aeruginosa [32] = experiment: Antibacterial activity against Pseudomonas aeruginosa 14-14 after 18 to 24 hrs by two-fold serial dilution method; outline: as §2
# Staphylococcus aureus [33] = experiment: Antibacterial activity against methicillin-sensitive Staphylococcus aureus 14-1 after 18 to 24 hrs by two-fold serial dilution method; outline: as §2
# Staphylococcus aureus [34] = experiment: Antibacterial activity against Staphylococcus aureus CMCC 26003 after 18 to 24 hrs by two-fold serial dilution method; outline: as §2
Structure (SMILES),MIC (Streptococcus pneumoniae),MIC (Klebsiella pneumoniae [1]),MIC (Escherichia coli [2]),MIC (Escherichia coli [3]),MIC (Staphylococcus aureus [4]),MIC (Pseudomonas aeruginosa [5]),MIC (Enterococcus faecium [6]),MIC (Enterococcus faecalis [7]),MIC (Pseudomonas aeruginosa [8]),MIC (Pseudomonas aeruginosa [9]),MIC (Staphylococcus aureus [10]),MIC (Klebsiella pneumoniae [11]),MIC [12],MIC (Klebsiella pneumoniae [13]),MIC (Enterococcus faecium [14]),MIC (Escherichia coli [15]),MIC [16],MIC (Enterococcus faecium [17]),MIC (Enterococcus faecalis [18]),MIC (Escherichia coli [19]),further results
CCO/N=C1/CN(c2nc3c(cc2F)c(=O)c(C(=O)O)cn3[C@@H]2C[C@@H]2F)CC1CNC1CC1 (stereo not given in full),1 µg/mL,128 µg/mL,0.03 µg/mL,16 µg/mL,8 µg/mL,32 µg/mL,16 µg/mL,32 µg/mL,8 µg/mL,16 µg/mL,16 µg/mL,32 µg/mL,16 µg/mL,32 µg/mL,4 µg/mL,128 µg/mL,16 µg/mL,32 µg/mL,0.125 µg/mL,128 µg/mL,MIC [20]: 64 µg/mL; MIC [21]: 32 µg/mL; MIC90 [22]: 0.72 µg/mL; MIC (Pseudomonas aeruginosa [23]): 32 µg/mL; MIC (Klebsiella pneumoniae [24]): 32 µg/mL; MIC [25]: 8 µg/mL; MIC (Staphylococcus aureus [26]): 4 µg/mL; MIC (Staphylococcus aureus [27]): 8 µg/mL; MIC (Klebsiella pneumoniae [28]): 64 µg/mL; MIC (Klebsiella pneumoniae [29]): 128 µg/mL; MIC (Klebsiella pneumoniae [30]): 32 µg/mL; MIC (Escherichia coli [31]): > 128 µg/mL; MIC (Pseudomonas aeruginosa [32]): 32 µg/mL; MIC (Staphylococcus aureus [33]): 4 µg/mL; MIC (Staphylococcus aureus [34]): < 0.008 µg/mL
CO/N=C1/CN(c2nc3c(cc2F)c(=O)c(C(=O)O)cn3-c2nc(N)c(F)cc2F)CC1(C)CNC1CC1 (stereo not given),4 µg/mL,> 128 µg/mL,16 µg/mL,128 µg/mL,8 µg/mL,> 128 µg/mL,128 µg/mL,128 µg/mL,128 µg/mL,128 µg/mL,32 µg/mL,> 128 µg/mL,128 µg/mL,> 128 µg/mL,64 µg/mL,> 128 µg/mL,64 µg/mL,64 µg/mL,8 µg/mL,> 128 µg/mL,MIC [20]: 128 µg/mL; MIC [21]: 128 µg/mL; MIC90 [22]: 15.6 µg/mL; MIC (Pseudomonas aeruginosa [23]): 128 µg/mL; MIC (Klebsiella pneumoniae [24]): > 128 µg/mL; MIC [25]: 32 µg/mL; MIC (Staphylococcus aureus [26]): 16 µg/mL; MIC (Staphylococcus aureus [27]): 32 µg/mL; MIC (Klebsiella pneumoniae [28]): > 128 µg/mL; MIC (Klebsiella pneumoniae [29]): > 128 µg/mL; MIC (Klebsiella pneumoniae [30]): > 128 µg/mL; MIC (Escherichia coli [31]): 128 µg/mL; MIC (Pseudomonas aeruginosa [32]): > 128 µg/mL; MIC (Staphylococcus aureus [33]): 16 µg/mL; MIC (Staphylococcus aureus [34]): 0.25 µg/mL
O=C(O)c1cn([C@@H]2C[C@@H]2F)c2nc(N3C/C(=N/OCc4ccccc4)C(CNC4CC4)C3)c(F)cc2c1=O (stereo not given in full),1 µg/mL,> 128 µg/mL,0.25 µg/mL,16 µg/mL,16 µg/mL,64 µg/mL,16 µg/mL,64 µg/mL,8 µg/mL,32 µg/mL,32 µg/mL,64 µg/mL,16 µg/mL,128 µg/mL,8 µg/mL,> 128 µg/mL,16 µg/mL,32 µg/mL,1 µg/mL,> 128 µg/mL,MIC [20]: 32 µg/mL; MIC [21]: 64 µg/mL; MIC90 [22]: 2.1 µg/mL; MIC (Pseudomonas aeruginosa [23]): 64 µg/mL; MIC (Klebsiella pneumoniae [24]): 64 µg/mL; MIC [25]: 8 µg/mL; MIC (Staphylococcus aureus [26]): 4 µg/mL; MIC (Staphylococcus aureus [27]): 8 µg/mL; MIC (Klebsiella pneumoniae [28]): 128 µg/mL; MIC (Klebsiella pneumoniae [29]): 128 µg/mL; MIC (Klebsiella pneumoniae [30]): 64 µg/mL; MIC (Escherichia coli [31]): > 128 µg/mL; MIC (Pseudomonas aeruginosa [32]): 64 µg/mL; MIC (Staphylococcus aureus [33]): 4 µg/mL; MIC (Staphylococcus aureus [34]): < 0.008 µg/mL
